Data published in ChEMBL document CHEMBL1123382, “Potential tumor- or organ-imaging agents. 27. Polyiodinated 1,3-disubstituted and 1,2,3-trisubstituted triacylglycerols” (J Med Chem, 1986).
Where “and” joins values, the source holds several entries; their conditions need not be identical. Equal values may be shown once.

How the values were obtained:
Rattus norvegicus [1] = experiment: Biodistribution in Rat lung after 30 minutes of iv administration; format: ADME, organism-based; conditions: in vivo, 0.5 h
Procedure, shortened: (§1)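 125I-labeled compound solubilized in normal saline with Tween-20 and given iv to rats, about 5-30 μCi (9-83 μg) per animal. Three to five rats per time point. Rats killed by exsanguination under ether anesthesia at 5 min, 30 min or 24 h. Organs minced, blotted free of blood and counted for radioiodine. Lines with "per g" are % administered dose per gram ± SEM.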

Rattus norvegicus [2] = experiment: Biodistribution in Rat liver after 5 minutes of iv administration; format: ADME, organism-based; conditions: in vivo; procedure, shortened: as §1
Rattus norvegicus [3] = experiment: Biodistribution in Rat lung after 24 hours of iv administration; format: ADME, organism-based; conditions: in vivo; procedure, shortened: as §1
Rattus norvegicus [4] = experiment: Biodistribution in Rat lung after 5 minutes of iv administration; format: ADME, organism-based; conditions: in vivo; procedure, shortened: as §1
Rattus norvegicus [5] = experiment: Biodistribution in Rat blood after 24 hours of iv administration; format: ADME, organism-based; conditions: in vivo; procedure, shortened: as §1
Rattus norvegicus [6] = experiment: Biodistribution in Rat blood after 30 minutes of iv administration; format: ADME, organism-based; conditions: in vivo, 0.5 h; procedure, shortened: as §1
Rattus norvegicus [7] = experiment: Biodistribution in Rat blood after 5 minutes of iv administration; format: ADME, organism-based; conditions: in vivo; procedure, shortened: as §1
Rattus norvegicus [8] = experiment: Biodistribution in Rat heart after 24 hours of iv administration; format: ADME, organism-based; conditions: in vivo; procedure, shortened: as §1
Rattus norvegicus [9] = experiment: Biodistribution in Rat heart after 30 minutes of iv administration; format: ADME, organism-based; conditions: in vivo, 0.5 h; procedure, shortened: as §1
Rattus norvegicus [10] = experiment: Biodistribution in Rat heart after 5 minutes of iv administration; format: ADME, organism-based; conditions: in vivo; procedure, shortened: as §1
Rattus norvegicus [11] = experiment: Biodistribution in Rat liver after 24 hours of iv administration; format: ADME, organism-based; conditions: in vivo; procedure, shortened: as §1
Rattus norvegicus [12] = experiment: (§2) Biodistribution in Rat liver after 30 minutes of iv administration; format: ADME, organism-based; conditions: in vivo, 0.5 h; procedure, shortened: as §1
Rattus norvegicus [13] = experiment: as §2; format: ADME, organism-based; conditions: in vivo, 0.5 h; procedure, shortened: as §1; remark: listed apart in the source
Rattus norvegicus [14] = experiment: Compound was evaluated for the lipid soluble radioactivity extracted from rat plasma at 24 hr after intravenous administration.; format: functional
Procedure, shortened: (§3)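 Liver and plasma taken 0.5 or 24 h after iv dosing of 125I-labeled compound in rats (n = 3-5). Extracted by a modified Folch procedure; value is % lipid (CHCl3/MeOH)-extractable radioactivity ± SEM. Extracts run on TLC in hexane/ethyl acetate 5:2 against unlabeled standard, then 1-cm strips counted to give % parent compound.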

Rattus norvegicus [15] = experiment: Compound was evaluated for the lipid soluble radioactivity extracted from rat liver at 0.5 hr after intravenous administration.; format: functional; procedure, shortened: as §3
Rattus norvegicus [16] = experiment: Compound was evaluated for the lipid soluble radioactivity extracted from rat liver at 24 hr after intravenous administration.; format: functional; procedure, shortened: as §3
Rattus norvegicus [17] = experiment: Compound was evaluated for the lipid soluble radioactivity extracted from rat plasma at 0.5 hr after intravenous administration.; format: functional; procedure, shortened: as §3
Rattus norvegicus [18] = experiment: Liver radioactivity after iv administration of compound (24 h) in rats; format: functional, organism-based
Procedure, shortened: (§4)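 Rats (3-5 per time point) dosed iv with about 5-30 μCi (9-83 μg) of 125I-labeled compound in saline containing Tween-20. Killed by exsanguination under ether at 5 min, 30 min or 24 h. Liver removed, minced, blotted and counted. Values are % administered dose per organ, based on each animal's actual liver weight, ± SEM.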

Rattus norvegicus [19] = experiment: Liver radioactivity after iv administration of compound (30 min) in rats; format: functional, organism-based; procedure, shortened: as §4
Rattus norvegicus [20] = experiment: Liver radioactivity after iv administration of compound (5 min) in rats; format: functional, organism-based; procedure, shortened: as §4
Rattus norvegicus [21] = experiment: Compound (125I labeled) was evaluated for the total radioactivity in albumin 5 min after intravenous administration.; format: functional; parameters: concentration or dose not given beside the values
Procedure, shortened: (§5)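 Rat plasma taken 5 or 30 min after iv dosing of 125I-labeled compound (saline/Tween-20) and run on polyacrylamide gel electrophoresis. Gels sectioned and each section gamma-counted. Radioactivity in each band (stacking gel, lipoproteins, albumin, below-albumin) is given as % of total radioactivity applied to the gel.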

Rattus norvegicus [22] = experiment: Evaluated for the total radioactivity in below albumin at 30 min after intravenous administration.; format: functional; procedure, shortened: as §5
Rattus norvegicus [23] = experiment: Compound (125I labeled) was evaluated for the total radioactivity in high-density lipoprotein 5 min after intravenous administration.; format: functional; procedure, shortened: as §5
Rattus norvegicus [24] = experiment: Compound (125I labeled) was evaluated for the total radioactivity in high-density lipoprotein, at 30 min after intravenous administration.; format: functional; procedure, shortened: as §5
Rattus norvegicus [25] = experiment: Compound (125I labeled) was evaluated for the total radioactivity in low-density lipoprotein 5 min after intravenous administration.; format: functional; parameters: concentration or dose not given beside the values; procedure, shortened: as §5
Rattus norvegicus [26] = experiment: Compound (125I labeled) was evaluated for the total radioactivity in low-density lipoprotein, at 30 min after intravenous administration.; format: functional; procedure, shortened: as §5
Rattus norvegicus [27] = experiment: Compound (125I labeled) was evaluated for the total radioactivity in stacking gel 5 min after intravenous administration.; format: functional; procedure, shortened: as §5
Rattus norvegicus [28] = experiment: Compound (125I labeled) was evaluated for the total radioactivity in stacking gel at 30 min after intravenous administration.; format: functional; procedure, shortened: as §5
Rattus norvegicus [29] = experiment: Compound (125I labeled) was evaluated for the total radioactivity in albumin at 30 min after intravenous administration.; format: functional; parameters: concentration or dose not given beside the values; procedure, shortened: as §5

| Compound | Biodistribution (Rattus norvegicus [1]) [%] | Biodistribution (Rattus norvegicus [2]) | Biodistribution (Rattus norvegicus [3]) [%] | Biodistribution (Rattus norvegicus [4]) [%] | Biodistribution (Rattus norvegicus [5]) [%] | Biodistribution (Rattus norvegicus [6]) [%] | Biodistribution (Rattus norvegicus [7]) [%] | Biodistribution (Rattus norvegicus [8]) [%] | Biodistribution (Rattus norvegicus [9]) [%] | Biodistribution (Rattus norvegicus [10]) [%] | Biodistribution (Rattus norvegicus [12]) [%] | Biodistribution (Rattus norvegicus [13]) [%] | Extracted (Rattus norvegicus [15]) [%] | Parent compound (Rattus norvegicus [15]) [%] | Parent compound (Rattus norvegicus [17]) [%] | Radioactivity (Rattus norvegicus [19]) | Radioactivity (Rattus norvegicus [20]) | Total radioactivity (Rattus norvegicus [21]) [%] | Total radioactivity (Rattus norvegicus [23]) [%] | Total radioactivity (Rattus norvegicus [24]) [%] | other results |
| --- | --- | --- | --- | --- | --- | --- | --- | --- | --- | --- | --- | --- | --- | --- | --- | --- | --- | --- | --- | --- | --- |
| CCCCCCCCCCCCCCCC(=O)OC(COC(=O)CCCCCCCCCCCc1c(I)cc(I)c(N)c1I)COC(=O)CCCCCCCCCCCc1c(I)cc(I)c(N)c1I | 0.73 | 0.64% and 5.84% | 0.12 | 1.38 | 0.1 | 1.49 | 2.74 | 0.12 | 1.06 | 1.43 | 4.24 | 4.24 | 64.2 | 28.1 | 11.3 | 30.7 | 43.4 | 14.8 | 12 | 25.7 | Biodistribution (Rattus norvegicus [11]): 0.14% and 1.06%; Extracted (Rattus norvegicus [14]): 52%; Parent compound (Rattus norvegicus [14]): 25.3%; Extracted (Rattus norvegicus [16]): 81.7%; Parent compound (Rattus norvegicus [16]): 44.9%; Extracted (Rattus norvegicus [17]): 64.6%; Radioactivity (Rattus norvegicus [18]): 7.73; Total radioactivity (Rattus norvegicus [22]): 3.4% and 3.1%; Total radioactivity (Rattus norvegicus [25]): 8.2%; Total radioactivity (Rattus norvegicus [26]): 12.1%; Total radioactivity (Rattus norvegicus [27]): 61.6%; Total radioactivity (Rattus norvegicus [28]): 8.6%; Total radioactivity (Rattus norvegicus [29]): 50.7% |
| CCCCCCCCCCCCCCCC(=O)OC(COC(=O)CCCCCCCCCCCCCCCCc1c(I)cc(I)c(N)c1I)COC(=O)CCCCCCCCCCCCCCCCc1c(I)cc(I)c(N)c1I | 1.03 | 0.67% and 4.76% | 0.08 | 1.45 | 0.07 | 1.97 | 4.78 | 0.03 | 0.87 | 0.87 | 4.2 | 4.2 | 42.3 | 25.3 | 28.8 | 32.7 | 33.8 | 26.2 | 34.4 | 24.8 | Biodistribution (Rattus norvegicus [11]): 0.13% and 0.37%; Extracted (Rattus norvegicus [14]): 44.1%; Parent compound (Rattus norvegicus [14]): 18%; Extracted (Rattus norvegicus [16]): 63.5%; Parent compound (Rattus norvegicus [16]): 17.3%; Extracted (Rattus norvegicus [17]): 70.9%; Radioactivity (Rattus norvegicus [18]): 2.59; Total radioactivity (Rattus norvegicus [25]): 32.9%; Total radioactivity (Rattus norvegicus [26]): 14.2%; Total radioactivity (Rattus norvegicus [27]): 2.5%; Total radioactivity (Rattus norvegicus [28]): 9.7%; Total radioactivity (Rattus norvegicus [29]): 37.1% |
| Nc1c(I)cc(I)c(CCC(=O)OCC(COC(=O)CCc2c(I)cc(I)c(N)c2I)OC(=O)CCc2c(I)cc(I)c(N)c2I)c1I | 6.63 | 0.44% and 8.02% | 2.64 | 6.69 | 0.05 | 1.71 | 2.15 | 0.19 | 0.82 | 1.93 | 10.4 | 10.38 | 94.8 | 97.3 | 94.5 | 75.5 | 60.5 | 10.5 | 38.4 | 34.5 | Extracted (Rattus norvegicus [14]): 83.3%; Parent compound (Rattus norvegicus [14]): 68.2%; Extracted (Rattus norvegicus [16]): 91.1%; Parent compound (Rattus norvegicus [16]): 96.5%; Extracted (Rattus norvegicus [17]): 89%; Radioactivity (Rattus norvegicus [18]): 86.2; Total radioactivity (Rattus norvegicus [22]): 3.2% and 4.1%; Total radioactivity (Rattus norvegicus [25]): 29.6%; Total radioactivity (Rattus norvegicus [26]): 27.6%; Total radioactivity (Rattus norvegicus [27]): 18.3%; Total radioactivity (Rattus norvegicus [28]): 20.2%; Total radioactivity (Rattus norvegicus [29]): 13.8% |
| Nc1c(I)cc(I)c(CCCCCCCCCCCC(=O)OCC(COC(=O)CCCCCCCCCCCc2c(I)cc(I)c(N)c2I)OC(=O)CCCCCCCCCCCc2c(I)cc(I)c(N)c2I)c1I | 0.67 | 0.6% and 6.94% | 0.09 | 1.13 | 0.07 | 0.91 | 1.46 | 0.05 | 0.65 | 2.67 | 5.24 | 5.24 | 76.5 | 68.8 | 24.1 | 45.7 | 53.8 | 30.2 | 27.2 | 33.6 | Biodistribution (Rattus norvegicus [11]): 0.1% and 0.71%; Total radioactivity (Rattus norvegicus [22]): 5.5% and 12.6%; Total radioactivity (Rattus norvegicus [25]): 12.7%; Total radioactivity (Rattus norvegicus [26]): 6.2%; Total radioactivity (Rattus norvegicus [27]): 24.4%; Total radioactivity (Rattus norvegicus [28]): 5.8%; Total radioactivity (Rattus norvegicus [29]): 40.6% |
